Test results from ChEMBL document CHEMBL1137938, “Affinity and intrinsic efficacy (IE) of 5'-carbamoyl adenosine analogues for the A1 adenosine receptor--efforts towards the discovery of a chronic ventricular rate control agent for the treatment of atrial fibrillation (AF)” (Bioorg Med Chem Lett, 2004).
One block for each molecule: values may come before it.

Legend:
[1] = Concentration in rat plasma after 5 mg/kg oral gavage for 8 hours; type: ADME, organism-based; design: dose 5 mg/kg, route oral
Outline: (§1)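 Rats dosed by oral gavage with parent at 5 mg/kg, or with bis-acetate prodrug at molar equivalents. Parent concentration in plasma followed over time. Cmax and AUC taken from the plasma profile. Oral bioavailability derived from AUC measurements.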

[2] = Maximum concentration in rat plasma after 5 mg/kg oral gavage; type: ADME, organism-based; design: dose 5 mg/kg, route oral; outline: as §1
[3] = tested on: Adenosine receptor A1 (Mesocricetus auratus); experiment: Stimulation of binding of [35S]GTP uM)
[4] = organism: Cavia porcellus; experiment: Agonist-induced SH prolongation in guinea pig isolated heart was determined; Inactive; type: functional
[5] = organism: Cavia porcellus; experiment: Agonist-induced SH prolongation in guinea pig isolated heart was determined; 3-5 uM (Full agonist); type: functional
[6] = organism: Cavia porcellus; experiment: Agonist-induced SH prolongation in guinea pig isolated heart was determined; 3-5 uM (Partial agonist); type: functional
[7] = organism: Cavia porcellus; experiment: Agonist-induced SH prolongation in guinea pig isolated heart was determined; 0.5-0.51 uM (Partial agonist); type: functional
[8] = Amount of tecadenoson present after 30 min in the liver S-9 assay as determined by mass specanalysis; type: ADME, tissue-based; details: human, 0.5 h
[9] = Compound remaining after incubation with 2 mg/mL of human liver microsomes at 37 degrees C for 30 min in a pH 7.4, 0.05 M phosphate buffer; type: ADME, Microsome
Outline: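 Incubation with human liver microsomes at 2 mg/mL, 37 C, 30 min, in 0.05 M phosphate buffer pH 7.4 containing 5 mM MgCl2 and 2 mM NADPH; percentage of parent compound remaining recorded.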

[10] = Amount of tecadenoson present after 30 min in the liver S-9 assay as determined by mass specanalysis; 1-2; type: ADME, tissue-based; details: human, 0.5 h
[11] = organism: Cavia porcellus; experiment: Agonist-induced SH prolongation in guinea pig isolated heart was determined; 0.5-1 uM (Partial agonist); type: functional, organism-based
[12] = organism: Cavia porcellus; experiment: Agonist-induced SH prolongation in guinea pig isolated heart was determined; type: functional
[13] = Amount of tecadenoson present after 30 min in the liver S-9 assay as determined by mass specanalysis; -0.5 to 1; type: ADME, tissue-based; details: human, 0.5 h
[14] = Bioavailability in rat after 5 mg/kg oral gavage; type: ADME, organism-based; details: in vivo, read-out: Bioavailabiility; outline: as §1
[15] = Amount of tecadenoson present after 30 min in the liver S-9 assay as determined by mass specanalysis; trace; type: ADME, tissue-based; details: human, 0.5 h
[16] = Plasma half life in rat after 5 mg/kg oral gavage; 6-8 hours; type: ADME, organism-based; design: dose 5 mg/kg, route oral

Structure (SMILES): CNC(=O)OC[C@H]1OC(n2cnc3c(N[C@@H]4CCOC4)ncnc32)[C@H](OC(C)=O)[C@@H]1OC(C)=O (stereo not given in full)
AUC at 8 h [1]: 1340 ng·h/mL | Cmax [2]: 647 ng/mL

Structure (SMILES): O=C(NCc1ccccc1)OC[C@H]1OC(n2cnc3c(N[C@@H]4CCOC4)ncnc32)[C@H](O)[C@@H]1O (stereo not given in full)
[35S]GTPγS binding stimulation (% of CPA) [3]: 44%

Structure (SMILES): O=C(NC1CCC1)OC[C@H]1OC(n2cnc3c(N[C@@H]4CCOC4)ncnc32)[C@H](O)[C@@H]1O (stereo not given in full)
[35S]GTPγS binding stimulation (% of CPA) [3]: 67%

Structure (SMILES): C=CCNC(=O)OC[C@H]1OC(n2cnc3c(N[C@@H]4CCOC4)ncnc32)[C@H](O)[C@@H]1O (stereo not given in full)
[35S]GTPγS binding stimulation (% of CPA) [3]: 48%

Structure (SMILES): O[C@@H]1[C@@H](COC(=S)NCc2ccccc2)OC(n2cnc3c(N[C@@H]4CCOC4)ncnc32)[C@@H]1O (stereo not given in full)
[35S]GTPγS binding stimulation (% of CPA) [3]: 93%

Structure (SMILES): O=C(NC1CC1)OC[C@H]1OC(n2cnc3c(N[C@@H]4CCOC4)ncnc32)[C@H](O)[C@@H]1O (stereo not given in full)
[35S]GTPγS binding stimulation (% of CPA) [3]: 82%

Structure (SMILES): O=C(NC1CCCC1)OC[C@H]1OC(n2cnc3c(N[C@@H]4CCOC4)nc(Cl)nc32)[C@H](O)[C@@H]1O (stereo not given in full)
[35S]GTPγS binding stimulation (% of CPA) [3]: 69% | EC50 [6]: 5 µM

Structure (SMILES): CNC(=O)OC[C@H]1OC(n2cnc3c(N[C@@H]4CCOC4)nc(Cl)nc32)[C@H](O)[C@@H]1O (stereo not given in full)
[35S]GTPγS binding stimulation (% of CPA) [3]: 77% | EC50 [6]: 5 µM

Structure (SMILES): CCNC(=S)OC[C@H]1OC(n2cnc3c(N[C@@H]4CCOC4)nc(Cl)nc32)[C@H](O)[C@@H]1O (stereo not given in full)
[35S]GTPγS binding stimulation (% of CPA) [3]: 84% | EC50 [7]: 0.51 µM | Activity [8]: 0% | remaining at 0.5 h [9]: 41%

Structure (SMILES): O=C(NC1CCCC1)OC[C@H]1OC(n2cnc3c(N[C@@H]4CCOC4)ncnc32)[C@H](O)[C@@H]1O (stereo not given in full)
EC50 [6]: 5 µM

Structure (SMILES): CCCCNC(=O)OC[C@H]1OC(n2cnc3c(N[C@@H]4CCOC4)ncnc32)[C@H](O)[C@@H]1O (stereo not given in full)
[35S]GTPγS binding stimulation (% of CPA) [3]: 49% | EC50 [12]: > 5 µM

Structure (SMILES): O=C(NC1CCCCC1)OC[C@H]1OC(n2cnc3c(N[C@@H]4CCOC4)ncnc32)[C@H](O)[C@@H]1O (stereo not given in full)
[35S]GTPγS binding stimulation (% of CPA) [3]: 80%

Structure (SMILES): CNC(=S)OC[C@H]1OC(n2cnc3c(N[C@@H]4CCOC4)nc(Cl)nc32)[C@H](O)[C@@H]1O (stereo not given in full)
[35S]GTPγS binding stimulation (% of CPA) [3]: 77% | EC50 [7]: 0.51 µM | Activity [8]: 0% | remaining at 0.5 h [9]: 62%

Further lines, results first:

[35S]GTPγS binding stimulation (% of CPA) [3]: 78%
Structure (SMILES): C=CCNC(=S)OC[C@H]1OC(n2cnc3c(N[C@@H]4CCOC4)ncnc32)[C@H](O)[C@@H]1O (stereo not given in full)

EC50 [4]: Not Active | [35S]GTPγS binding stimulation (% of CPA) [3]: 70%
Structure (SMILES): CCCCNC(=S)OC[C@H]1OC(n2cnc3c(N[C@@H]4CCOC4)ncnc32)[C@H](O)[C@@H]1O (stereo not given in full)

EC50 [5]: 5 µM | [35S]GTPγS binding stimulation (% of CPA) [3]: 77%
Structure (SMILES): CCNC(=S)OC[C@H]1OC(n2cnc3c(N[C@@H]4CCOC4)ncnc32)[C@H](O)[C@@H]1O (stereo not given in full)

[35S]GTPγS binding stimulation (% of CPA) [3]: 85%
Structure (SMILES): CN(C)C(=S)OC[C@H]1OC(n2cnc3c(N[C@@H]4CCOC4)ncnc32)[C@H](O)[C@@H]1O (stereo not given in full)

[35S]GTPγS binding stimulation (% of CPA) [3]: 79%
Structure (SMILES): O[C@@H]1[C@@H](COC(=S)NC2CCC2)OC(n2cnc3c(N[C@@H]4CCOC4)ncnc32)[C@@H]1O (stereo not given in full)

Activity [10]: 2% | [35S]GTPγS binding stimulation (% of CPA) [3]: 89% | remaining at 0.5 h [9]: 98% | EC50 [11]: 1 µM
Structure (SMILES): CCCNC(=S)OC[C@H]1OC(n2cnc3c(N[C@@H]4CCOC4)ncnc32)[C@H](O)[C@@H]1O (stereo not given in full)

[35S]GTPγS binding stimulation (% of CPA) [3]: 80%
Structure (SMILES): CCNC(=O)OC[C@H]1OC(n2cnc3c(N[C@@H]4CCOC4)ncnc32)[C@H](O)[C@@H]1O (stereo not given in full)

[35S]GTPγS binding stimulation (% of CPA) [3]: 82%
Structure (SMILES): O[C@@H]1[C@@H](COC(=S)NC2CCCCC2)OC(n2cnc3c(N[C@@H]4CCOC4)ncnc32)[C@@H]1O (stereo not given in full)

Activity [13]: 1% | [35S]GTPγS binding stimulation (% of CPA) [3]: 77% | EC50 [7]: 0.51 µM | remaining at 0.5 h [9]: 99%
Structure (SMILES): CNC(=S)OC[C@H]1OC(n2cnc3c(N[C@@H]4CCOC4)ncnc32)[C@H](O)[C@@H]1O (stereo not given in full)

bioavailability [14]: 9% | AUC at 8 h [1]: 698 ng·h/mL | Activity [15]: Partially active | half-life [16]: 8 h | Cmax [2]: 305 ng/mL | remaining at 0.5 h [9]: ~100% | EC50 [6]: 5 µM
Structure (SMILES): CNC(=O)OC[C@H]1OC(n2cnc3c(N[C@@H]4CCOC4)ncnc32)[C@H](O)[C@@H]1O (stereo not given in full)

[35S]GTPγS binding stimulation (% of CPA) [3]: 84%
Structure (SMILES): CC(C)NC(=S)OC[C@H]1OC(n2cnc3c(N[C@@H]4CCOC4)ncnc32)[C@H](O)[C@@H]1O (stereo not given in full)

[35S]GTPγS binding stimulation (% of CPA) [3]: 87%
Structure (SMILES): CN(C)C(=O)OC[C@H]1OC(n2cnc3c(N[C@@H]4CCOC4)ncnc32)[C@H](O)[C@@H]1O (stereo not given in full)

[35S]GTPγS binding stimulation (% of CPA) [3]: 82%
Structure (SMILES): O[C@@H]1[C@@H](COC(=S)NC2CC2)OC(n2cnc3c(N[C@@H]4CCOC4)ncnc32)[C@@H]1O (stereo not given in full)

[35S]GTPγS binding stimulation (% of CPA) [3]: 73%
Structure (SMILES): CCCNC(=O)OC[C@H]1OC(n2cnc3c(N[C@@H]4CCOC4)ncnc32)[C@H](O)[C@@H]1O (stereo not given in full)

EC50 [6]: < 0.5 µM
Structure (SMILES): OC[C@H]1O[C@@H](n2cnc3c(N[C@@H]4CCOC4)ncnc32)[C@H](O)[C@@H]1O [TECADENOSON]

EC50 [5]: 5 µM | [35S]GTPγS binding stimulation (% of CPA) [3]: 95%
Structure (SMILES): O[C@@H]1[C@@H](COC(=S)NC2CCCC2)OC(n2cnc3c(N[C@@H]4CCOC4)ncnc32)[C@@H]1O (stereo not given in full)

[35S]GTPγS binding stimulation (% of CPA) [3]: 91%
Structure (SMILES): CC(C)NC(=O)OC[C@H]1OC(n2cnc3c(N[C@@H]4CCOC4)ncnc32)[C@H](O)[C@@H]1O (stereo not given in full)
